Test results published in ChEMBL document CHEMBL1124738, “Novel 21-aminosteroids that inhibit iron-dependent lipid peroxidation and protect against central nervous system trauma” (J Med Chem, 1990).
pIC50: −log10 of the molar value.

Legend:
Format in all cases: functional
[1] = organism: Rattus norvegicus; assay: Ability to inhibit iron-dependent lipid peroxidation in rat brain homogenate using MDA (malondialdehyde) formation assay at 300 uM
[2] = organism: Mus musculus; assay: Lowest effective dose in a mouse head injury model was reported
Method in brief: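 Unanesthetized male CF-1 mice, 16–22 g; concussive head injury by weight drop (900 g cm for 16–20 g mice, 950 g cm for 20–22 g). Vehicle or compound given blindly as iv bolus 3–5 min post-injury; vehicle 0.05 N HCl or 0.5% Tween 80. Four groups of 20 per trial (vehicle plus three doses). Grip test on suspended taut string at 1 h; group score as mean time on string.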

[3] = tested on: Mus musculus; assay: Percent increase in KCN lethality (cytotoxic hypoxia) model against male CF-1 mice at a dose 100 mg/kg administered intravenously; conditions: route intravenous
[4] = tested on: Mus musculus; assay: Percent increase in KCN lethality (cytotoxic hypoxia) model against male CF-1 mice at a dose 30 mg/kg administered intravenously; conditions: route intravenous
[5] = organism: Rattus norvegicus; assay: Ability to inhibit iron-dependent lipid peroxidation in rat brain homogenate using MDA (malondialdehyde) formation assay
Method in brief: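 Incubations at 37 °C contain 20% ethanol and compound up to 300 μM, and are started with 200 μM Fe2+. They are stopped after 20 min with ice-cold 12.5% TCA in 0.8 N HCl. Readout is TBAR formation, reported as IC50 or % inhibition at 300 μM.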

[6] = tested on: Mus musculus; assay: Evaluated in a potassium cyanide lethality (cytotoxic hypoxia) model against male CF-1 mice at 100 mg/kg administered intravenously; conditions: route intravenous
[7] = tested on: Mus musculus; assay: Evaluated in a potassium cyanide lethality (cytotoxic hypoxia) model against male CF-1 mice at a dose 30 mg/kg administered intravenously; conditions: route intravenous

## C[C@]12CCC(=O)C=C1CCC1C2C(=O)C[C@@]2(C)C1CC[C@]2(O)C(=O)CN1CCN(c2ccccn2)CC1 (some centres undefined)
[1]
  inhibition: 3%

## C[C@]12CCC(=O)C=C1CCC1C2=CC[C@@]2(C)C1CC[C@]2(O)C(=O)CN1CCN(c2ccccn2)CC1 (some centres undefined)
[2]
  Lowest effective dose: 10 mg/kg
[1]
  inhibition: 23%

## C[C@]12C=CC(=O)C=C1CCC1C2[C@H](O)C[C@@]2(C)C1CC[C@]2(O)C(=O)CN1CCN(c2ccccn2)CC1 (some centres undefined)
[1]
  inhibition: 0%

## C[C@H]1C[C@@H]2[C@H]([C@@H](O)C[C@@]3(C)[C@H]2CC[C@]3(O)C(=O)COC(=O)CCC(=O)[O-])[C@@]2(C)C=CC(=O)C=C12.[Na+] [METHYLPREDNISOLONE SODIUM SUCCINATE]
[3]
  Increase in LD50: 20%
[2]
  Lowest effective dose: 15 mg/kg
[4]
  Increase in LD50: 0%
[1]
  inhibition: 0%

## CC(=O)N(O)CCCCCNC(=O)CCC(=O)N(O)CCCCCNC(=O)CCC(=O)N(O)CCCCCN [DEFEROXAMINE]
[5]
  pIC50: 3.95

## COc1cccc(N2CCN(CC(=O)[C@@]3(O)CCC4C5CCC6=CC(=O)CC[C@]6(C)C5=CC[C@@]43C)CC2)n1 (some centres undefined)
[5]
  pIC50: 4.00

## C[C@@H]1C[C@H]2[C@@H]3CCC4=CC(=O)C=C[C@]4(C)C3=CC[C@]2(C)[C@H]1C(=O)CN1CCN(c2cc(N3CCCC3)nc(N3CCCC3)n2)CC1 [TIRILAZAD]
[3]
  Increase in LD50: 20%
[2]
  Lowest effective dose: 0.003 mg/kg
[4]
  Increase in LD50: 14%
[5]
  pIC50: 4.74

## CCN(CC)c1ccc(N2CCN(CC(=O)[C@H]3[C@H](C)CC4C5CCC6=CC(=O)C=C[C@]6(C)C5=CC[C@@]43C)CC2)nc1N(CC)CC.O=C(O)/C=C/C(=O)O (some centres undefined)
[3]
  Increase in LD50: 46%
[2]
  Lowest effective dose: 0.003 mg/kg
[4]
  Increase in LD50: 15%
[5]
  pIC50: 5.52

## C[C@H]1CC2C([C@@H](O)C[C@@]3(C)C2CC[C@]3(O)C(=O)CN2CCN(c3ccccn3)CC2)[C@@]2(C)C=CC(=O)C=C12 (some centres undefined)
[1]
  inhibition: 0%

## C[C@]12CC[C@H]3[C@@H](CCC4=CC(=O)CC[C@@]43C)[C@@H]1CC[C@@H]2C(=O)CN1CCN(c2ccccn2)CC1
[1]
  inhibition: 9%

## Cc1c(C)c2c(c(C)c1O)CC[C@@](C)(CCC[C@H](C)CCC[C@H](C)CCCC(C)C)O2 [ALPHA-TOCOPHEROL]
[5]
  pIC50: 4.52

## C[C@]12CCC(=O)C=C1CCC1C2=CC[C@@]2(C)C1CC[C@]2(O)C(=O)CN1CCN(Cc2ncccc2O)CC1 (some centres undefined)
[1]
  inhibition: 5%

## C[C@]12CCC(O)CC1CC[C@@H]1[C@@H]2C(=O)C[C@@]2(C)[C@H]1CC[C@]2(O)C(=O)CN1CCN(c2ccccn2)CC1 (some centres undefined)
[1]
  inhibition: 3%

## C[C@@H]1C[C@H]2[C@@H]3CCC4CC(=O)CC[C@]4(C)C3=CC[C@]2(C)[C@@]1(O)C(=O)CN1CCN(c2ccccn2)CC1 (some centres undefined)
[1]
  inhibition: 31%

## C[C@]12CC(=O)[C@H]3[C@@H](CCC4=CC(=O)CC[C@@]43C)[C@@H]1CC[C@@H]2C(=O)CN1CCN(c2ccccn2)CC1
[1]
  inhibition: 14%

## C[C@]12CCC(=O)C=C1CCC1C2[C@H](O)C[C@@]2(C)C1CC[C@]2(O)C(=O)CN1CCN(c2ccccn2)CC1 (some centres undefined)
[1]
  inhibition: 20%

## C[C@]12CCC(=O)C=C1CCC1C2=CC[C@@]2(C)C1CC[C@]2(O)C(=O)CN1CCN(CCO)CC1 (some centres undefined)
[1]
  inhibition: 0%

## C[C@@H]1CC2C3CCC4=CC(=O)C=C[C@]4(C)C3=CC[C@]2(C)[C@H]1C(=O)CN1CCN(c2ccccn2)CC1 (some centres undefined)
[2]
  Lowest effective dose: 10 mg/kg
[1]
  inhibition: 4%

## C[C@]12CCC(=O)C=C1CCC1C2=CC[C@@]2(C)C1CC[C@]2(O)C(=O)CN1CCNCC1 (some centres undefined)
[1]
  inhibition: 15%

## COc1ccccc1N1CCN(CC(=O)[C@@]2(O)CCC3C4CCC5=CC(=O)CC[C@]5(C)C4=CC[C@@]32C)CC1 (some centres undefined)
[1]
  inhibition: 37%

## CCNc1cccnc1N1CCN(CC(=O)[C@H]2[C@H](C)CC3C4CCC5=CC(=O)C=C[C@]5(C)C4=CC[C@@]32C)CC1.O=C(O)/C=C/C(=O)O (some centres undefined)
[2]
  Lowest effective dose: 0.03 mg/kg
[5]
  pIC50: 4.82

## C[C@]12CCC(=O)C=C1CCC1C2=CC[C@@]2(C)C1CC[C@]2(O)C(=O)CN1CCN(c2cc(N3CCCC3)nc(N3CCCC3)n2)CC1.O=C(O)/C=C/C(=O)O (some centres undefined)
[2]
  Lowest effective dose: 1 mg/kg
[6]
  Increase in LD50: 33%
[1]
  inhibition: 25%
[7]
  Increase in LD50: 0%

## C[C@]12CCC(=O)C=C1CC[C@@H]1[C@@H]2CC[C@@]2(C)[C@H]1CC[C@]2(O)C(=O)CN1CCN(c2ccccn2)CC1
[1]
  inhibition: 26%

## C[C@]12CCC(=O)C=C1CCC1C2=CC[C@@]2(C)C1CC[C@]2(O)C(=O)CN1CCN(c2cccc(N3CCCC3)n2)CC1 (some centres undefined)
[5]
  pIC50: 4.24
